Assays:
[1] = target: GABA-A receptor; alpha-1/beta-3/gamma-2 (Homo sapiens) (UniProt P14867+P18507+P28472); assay: Percent maximum change in electrophysiological response in Xenopus oocytes expressing alpha-1-beta-3-gamma-2 GABA-A receptor; format: functional, cell-based; conditions: Oocyte
How it was run: (§1)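 Two-electrode voltage clamp on Xenopus oocytes injected with human GABA-A subunit cDNAs, 24-72 h expression, perfused with modified Barth's medium at pH 7.5, clamped between -40 and -70 mV. The GABA EC20 was titrated against a 3 mM GABA maximum. […] Result is % change of control current, mean ± SE of ≥4 oocytes.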

[2] = target: GABA A receptor alpha-4/beta-3/gamma-2 (Homo sapiens, UniProt P18507+P28472+P48169); assay: Inhibition of [3H]-Ro-15-1788 binding to human alpha-4-beta-3-gamma-2 GABA-A receptor expressed in L(tk-) cells; format: cell-based
[3] = target: T1, GABA-A receptor; alpha-2/beta-3/gamma-2 (Homo sapiens, UniProt P18507+P28472+P47869); assay: Binding affinity towards human gamma-aminobutyric-acid A receptor alpha-2-beta-3-gamma-2 using [3H]Ro-151788 expressed in L(tk-) cells; format: cell-based
T1 sequence (P18507 whole entry): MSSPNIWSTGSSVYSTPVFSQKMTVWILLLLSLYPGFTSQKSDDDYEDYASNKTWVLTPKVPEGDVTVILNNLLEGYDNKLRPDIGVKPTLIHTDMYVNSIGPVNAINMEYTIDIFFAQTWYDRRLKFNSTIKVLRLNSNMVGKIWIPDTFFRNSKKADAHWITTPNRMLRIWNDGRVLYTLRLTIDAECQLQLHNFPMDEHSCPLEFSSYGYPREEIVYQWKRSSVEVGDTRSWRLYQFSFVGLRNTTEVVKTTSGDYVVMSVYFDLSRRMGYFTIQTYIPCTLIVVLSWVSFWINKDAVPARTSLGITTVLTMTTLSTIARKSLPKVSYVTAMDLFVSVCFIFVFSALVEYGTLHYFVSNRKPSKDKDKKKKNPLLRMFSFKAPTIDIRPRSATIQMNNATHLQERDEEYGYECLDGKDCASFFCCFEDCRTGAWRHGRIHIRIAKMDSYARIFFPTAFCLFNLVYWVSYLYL
T1 sequence (P28472 whole entry): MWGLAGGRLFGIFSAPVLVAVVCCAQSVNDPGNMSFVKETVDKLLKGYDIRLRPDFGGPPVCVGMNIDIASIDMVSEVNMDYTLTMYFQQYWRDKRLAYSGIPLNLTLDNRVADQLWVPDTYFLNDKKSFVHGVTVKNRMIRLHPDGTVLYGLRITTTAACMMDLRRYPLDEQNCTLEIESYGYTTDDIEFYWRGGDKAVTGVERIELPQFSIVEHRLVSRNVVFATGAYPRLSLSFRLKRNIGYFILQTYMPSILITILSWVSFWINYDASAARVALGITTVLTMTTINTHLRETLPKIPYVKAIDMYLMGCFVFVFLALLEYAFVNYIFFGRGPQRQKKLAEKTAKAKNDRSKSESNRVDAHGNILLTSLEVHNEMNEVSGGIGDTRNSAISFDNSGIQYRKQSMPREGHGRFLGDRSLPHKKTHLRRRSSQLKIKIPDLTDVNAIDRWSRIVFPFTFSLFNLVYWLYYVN
T1 sequence (P47869 whole entry): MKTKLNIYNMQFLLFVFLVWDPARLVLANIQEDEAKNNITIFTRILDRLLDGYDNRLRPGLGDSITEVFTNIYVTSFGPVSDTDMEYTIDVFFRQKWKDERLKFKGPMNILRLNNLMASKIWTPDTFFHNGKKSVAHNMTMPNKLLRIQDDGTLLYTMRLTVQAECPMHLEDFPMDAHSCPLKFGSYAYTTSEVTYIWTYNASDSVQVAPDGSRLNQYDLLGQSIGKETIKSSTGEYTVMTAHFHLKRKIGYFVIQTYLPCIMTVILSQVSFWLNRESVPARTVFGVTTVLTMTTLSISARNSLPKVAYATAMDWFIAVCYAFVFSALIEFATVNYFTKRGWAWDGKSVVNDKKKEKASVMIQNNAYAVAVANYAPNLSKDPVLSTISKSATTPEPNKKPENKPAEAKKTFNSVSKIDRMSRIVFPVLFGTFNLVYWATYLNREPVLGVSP

[4] = target: GABA-A receptor; alpha-5/beta-3/gamma-2 (Homo sapiens) (UniProt P18507+P28472+P31644); assay: Percent change in electrophysiological response in Xenopus oocytes expressing Alpha-5-beta-3-gamma-2 GABA-A receptor; format: functional, cell-based; conditions: Oocyte; how it was run: as §1
[5] = target: T2, GABA-A receptor; alpha-5/beta-3/gamma-2 (Homo sapiens, UniProt P18507+P28472+P31644); assay: Effective concentration against human Alpha-5-beta-3-gamma-2 GABA-A receptor was determined; format: functional
T2 sequence (P18507 whole entry): T1 sequence (P18507 whole entry)
T2 sequence (P28472 whole entry): T1 sequence (P28472 whole entry)
T2 sequence (P31644 whole entry): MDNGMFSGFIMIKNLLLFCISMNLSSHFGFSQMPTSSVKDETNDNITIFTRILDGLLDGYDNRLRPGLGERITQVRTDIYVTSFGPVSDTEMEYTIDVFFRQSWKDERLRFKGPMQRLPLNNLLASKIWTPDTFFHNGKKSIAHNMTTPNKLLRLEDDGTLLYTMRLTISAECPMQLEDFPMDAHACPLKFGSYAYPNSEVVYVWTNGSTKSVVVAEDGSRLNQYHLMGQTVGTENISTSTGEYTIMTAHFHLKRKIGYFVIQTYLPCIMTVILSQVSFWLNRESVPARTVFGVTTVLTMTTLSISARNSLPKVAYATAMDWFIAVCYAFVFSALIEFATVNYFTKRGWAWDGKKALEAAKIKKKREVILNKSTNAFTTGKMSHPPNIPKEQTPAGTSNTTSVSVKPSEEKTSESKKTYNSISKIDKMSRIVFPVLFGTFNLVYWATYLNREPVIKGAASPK
How it was run: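 Whole-cell patch clamp was run on Ltk- cells stably expressing human α5β3γ2s. Bath solution was NaCl/NaHCO3/glucose buffer, pH 7.2. Pipettes held 130 mM CsCl, 10 mM EGTA, 3 mM Mg-ATP, pH 7.3. Drug was applied by double-barreled pipette with an EC20 GABA concentration, and concentration–response data were fitted to a Hill equation for EC50. Values are mean ± SEM of at least five fitted curves, with at least five cells per point.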

GABA A receptor alpha-4/beta-3/gamma-2, sequence (P48169 whole entry, one chain of several): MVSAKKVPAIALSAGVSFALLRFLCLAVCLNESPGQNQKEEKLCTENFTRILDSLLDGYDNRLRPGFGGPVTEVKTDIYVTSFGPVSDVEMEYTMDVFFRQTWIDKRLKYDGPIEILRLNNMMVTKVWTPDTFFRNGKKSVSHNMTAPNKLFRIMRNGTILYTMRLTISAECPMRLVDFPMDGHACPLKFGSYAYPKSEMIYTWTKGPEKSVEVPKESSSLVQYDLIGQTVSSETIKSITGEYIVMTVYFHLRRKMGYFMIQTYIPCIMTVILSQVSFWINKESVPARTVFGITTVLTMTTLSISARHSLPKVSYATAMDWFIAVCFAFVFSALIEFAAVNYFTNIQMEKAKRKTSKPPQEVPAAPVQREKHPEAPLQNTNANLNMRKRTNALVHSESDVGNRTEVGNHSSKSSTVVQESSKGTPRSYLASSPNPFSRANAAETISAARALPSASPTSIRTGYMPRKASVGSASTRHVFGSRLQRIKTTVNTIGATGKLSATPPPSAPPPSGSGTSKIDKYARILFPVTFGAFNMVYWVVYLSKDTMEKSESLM

Efficacy [1]: -14% | Ki [2]: 244 nM | Ki [3]: 2.7 nM | Efficacy [4]: -46% | EC50 [5]: 2.5 nM
SMILES: Cc1cc(-c2nnc3c4ccccc4c(OCc4ccccn4)nn23)no1
